Data published in ChEMBL document CHEMBL1142636 (2000).
Activity calls are given as the source filed them.

What was measured:
Format in all cases: functional
[1] = tested on: Hs-578T; test: Growth inhibition of human HS578T cells
[2] = tested on: MDA-MB-231; test: Growth inhibition of human MDA-MB-231 cells
[3] = tested on: MCF7; test: Growth inhibition of human MCF7 cells
[4] = tested on: DU-145; test: Growth inhibition of human DU145 cells
[5] = tested on: PC-3; test: Growth inhibition of human PC3 cells
[6] = tested on: UO-31; test: Growth inhibition of human UO31 cells
Procedure, shortened: (§1)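 Tested at the NCI in its human disease-oriented in vitro screen of 60 tumour cell lines, following the Monks et al. methods. Activity is expressed as GI50, given as log molar values.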

[7] = tested on: TK-10; test: Growth inhibition of human TK10 cells; procedure, shortened: as §1
[8] = tested on: SN12C; test: Growth inhibition of human SN12C cells; procedure, shortened: as §1
[9] = tested on: RXF 393; test: Growth inhibition of human […] cells
[10] = tested on: CAKI-1; test: Growth inhibition of human CAKI1 cells
[11] = tested on: ACHN; test: Growth inhibition of human ACHN cells
[12] = tested on: A498; test: Growth inhibition of human A498 cells
[13] = tested on: 786-0; test: Growth inhibition of human 786-0 cells
[14] = tested on: SK-OV-3; test: Growth inhibition of human SK-OV-3 cells; procedure, shortened: as §1
[15] = tested on: OVACR8; test: Growth inhibition of human OVACR8 cells
[16] = tested on: OVACR5; test: Growth inhibition of human OVACR5 cells
[17] = tested on: OVACR4; test: Growth inhibition of human OVACR4 cells
[18] = tested on: OVACR3; test: Growth inhibition of human […] cells
[19] = tested on: IGROV-1; test: Growth inhibition of human IGROV1 cells
[20] = tested on: UACC-62; test: Growth inhibition of human UACC62 cells; procedure, shortened: as §1
[21] = tested on: UACC-257; test: Growth inhibition of human UACC257 cells; procedure, shortened: as §1
[22] = tested on: SK-MEL-5; test: Growth inhibition of human SK-MEL-5 cells; procedure, shortened: as §1
[23] = tested on: SK-MEL-28; test: Growth inhibition of human SK-MEL-28 cells; procedure, shortened: as §1
[24] = tested on: SK-MEL-2; test: Growth inhibition of human SK-MEL-2 cells; procedure, shortened: as §1
[25] = tested on: M19-MEL; test: Growth inhibition of human M19-MEL cells
[26] = tested on: M14; test: Growth inhibition of human M14 cells
[27] = tested on: Malme-3M; test: Growth inhibition of human MALME-3M cells
[28] = tested on: LOX IMVI; test: Growth inhibition of human LOX IMVI cells
[29] = tested on: XF498; test: Growth inhibition of human XF498 cells; procedure, shortened: as §1
[30] = tested on: U-251; test: Growth inhibition of human U251 cells; procedure, shortened: as §1
[31] = tested on: SNB-75; test: Growth inhibition of human SNB75 cells; procedure, shortened: as §1
[32] = tested on: SNB-19; test: Growth inhibition of human SNB19 cells; procedure, shortened: as §1
[33] = tested on: SF-539; test: Growth inhibition of human SF539 cells; procedure, shortened: as §1
[34] = tested on: SF-295; test: Growth inhibition of human SF295 cells; procedure, shortened: as §1
[35] = tested on: SF-268; test: Growth inhibition of human SF268 cells; procedure, shortened: as §1
[36] = tested on: SW-620; test: Growth inhibition of human SW620 cells; procedure, shortened: as §1
[37] = tested on: KM-20L2; test: Growth inhibition of human KM20L2 cells
[38] = tested on: KM12; test: Growth inhibition of human KM12 cells
[39] = tested on: HT-29; test: Growth inhibition of human HT29 cells
[40] = tested on: HCT-15; test: Growth inhibition of human HCT15 cells
[41] = tested on: HCT-116; test: Growth inhibition of human HCT116 cells
[42] = tested on: HCC 2998; test: Growth inhibition of human HCC2998 cells
[43] = tested on: DLD-1; test: Growth inhibition of human DLD1 cells
[44] = tested on: COLO 205; test: Growth inhibition of human COLO205 cells
[45] = tested on: DMS-273; test: Growth inhibition of human DMS273 cells
[46] = tested on: DMS144; test: Growth inhibition of human DMS144 cells
[47] = tested on: LXFL 529; test: Growth inhibition of human LXFL529 cells
[48] = tested on: NCI-H522; test: Growth inhibition of human NCI-H522 cells
[49] = tested on: NCI-H460; test: Growth inhibition of human NCI-H460 cells
[50] = tested on: NCI-H322M; test: Growth inhibition of human NCI-H322M cells
[51] = tested on: NCI-H23; test: Growth inhibition of human NCI-H23 cells
[52] = tested on: NCI-H226; test: Growth inhibition of human NCI-H226 cells
[53] = tested on: HOP-92; test: Growth inhibition of human HOP92 cells
[54] = tested on: HOP-62; test: Growth inhibition of human HOP62 cells
[55] = tested on: HOP-18; test: Growth inhibition of human HOP18 cells
[56] = tested on: EKVX; test: Growth inhibition of human EKVX cells
[57] = tested on: A549; test: Growth inhibition of human A549 cells
[58] = tested on: SR; test: Growth inhibition of human SR cells; procedure, shortened: as §1
[59] = tested on: RPMI8266; test: Growth inhibition of human RPMI8266 cells
[60] = tested on: MOLT-4; test: Growth inhibition of human MOLT4 cells
[61] = tested on: K562; test: Growth inhibition of human K562 cells
[62] = tested on: HL-60(TB); test: Growth inhibition of human HL60(TB) cells
[63] = tested on: CCRF-CEM; test: Growth inhibition of human CCRF-CEM cells
[64] = tested on: MDA-MB-435; test: Growth inhibition of human MDA-MB-435 cells
[65] = tested on: MDA-N; test: Growth inhibition of human MDA-N cells
[66] = tested on: BT-549; test: Growth inhibition of human BT549 cells
[67] = tested on: T47D; test: Growth inhibition of human T47D cells; procedure, shortened: as §1
[68] = tested on: NCI/ADR-RES; test: Growth inhibition of human MCF7/ADR-RES cells

Measured: Activity

COc1cc(Cn2c3ccccc3c3cc(C)c4c(c32)C=CC(C)(CCC=C(C)C)O4)cc2c1[nH]c1ccccc12 (stereo unspecified)
inactive: [1] | [2] | [3] | [4] | [5] | [6] | [7] | [8] | [9] | [10] | [11] | [12] | [13] | [14] | [15] | [16] | [17] | [18] | [19] | [20] | [21] | [22] | [23] | [24] | [25] | [26] | [27] | [28] | [29] | [30] | [31] | [32] | [33] | [34] | [35] | [36] | [37] | [38] | [39] | [40] | [41] | [42] | [43] | [44] | [45] | [46] | [47] | [48] | [49] | [50] | [51] | [52] | [53] | [54] | [55] | [56] | [57] | [58] | [59] | [60] | [61] | [62] | [63] | [64] | [65] | [66] | [67] | [68]

Cc1cc2c([nH]c3ccccc32)c2c1OC(C)(C)[C@H]1[C@H]3CC(C)(C)Oc4c(C)cc5c6ccccc6n(c5c43)[C@@H]21
inactive: [1] | [2] | [3] | [4] | [5] | [6] | [7] | [8] | [9] | [10] | [11] | [12] | [13] | [14] | [15] | [16] | [17] | [18] | [19] | [20] | [21] | [22] | [23] | [24] | [25] | [26] | [27] | [28] | [29] | [30] | [31] | [32] | [33] | [34] | [35] | [36] | [37] | [38] | [39] | [40] | [41] | [42] | [43] | [44] | [45] | [46] | [47] | [48] | [49] | [50] | [51] | [52] | [53] | [54] | [55] | [56] | [57] | [58] | [59] | [60] | [61] | [62] | [63] | [64] | [65] | [66] | [67] | [68]
